Experimental findings from ChEMBL document CHEMBL1122388, “beta 1-selective adrenoceptor antagonists. 2. 4-ether-linked phenoxypropanolamines” (J Med Chem, 1983) are described below.

Test [1] has as its target Adrenergic receptor beta (Rattus norvegicus) (UniProt P18090+P10608+P26255). Nature of the test: Beta agonistic activity as the dose required to increase heart rate by 30 beats/min in anesthetized rats upon intravenous administration. Type of test: functional, organism-based. In outline: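 Rats anesthetized with pentobarbitone sodium (75 mg/kg ip), reserpine-pretreated (5 mg/kg ip) 20-24 h earlier. Single doses of test compound given into tail vein, up to 20 animals depending on activity; blood pressure and heart rate recorded. ED30 (dose raising heart rate 30 beats/min) with 95% confidence limits from log dose-response linear regression.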

For test [2], the target named is Beta-1 adrenergic receptor (Rattus norvegicus) (UniProt P18090). Kind of test: Beta-1 adrenoceptor blocking activity as the dose required to inhibit 50% of tachycardia in anesthetized rats. Type of test: functional. In outline:
(§1)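 Isoprenaline (0.1 µg/kg) and test compound in saline given into right femoral vein; blood pressure from left carotid artery, heart rate by tachograph triggered from arterial pulse. Test compound injected 5 min after isoprenaline, cumulative doses up to, in most cases, 2 mg/kg. Six rats per compound; ED50 with 95% confidence limits from log dose-response linear regression.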

In test [3] the target is Beta-2 adrenergic receptor (Rattus norvegicus) (UniProt P10608). Nature of the test: Beta-2 adrenergic receptor antagonist activity as the dose required to inhibit 50% of vasodepressor response in anesthetized rats.
Sequence of Beta-2 adrenergic receptor (Rattus norvegicus) (P10608 whole entry, looked up): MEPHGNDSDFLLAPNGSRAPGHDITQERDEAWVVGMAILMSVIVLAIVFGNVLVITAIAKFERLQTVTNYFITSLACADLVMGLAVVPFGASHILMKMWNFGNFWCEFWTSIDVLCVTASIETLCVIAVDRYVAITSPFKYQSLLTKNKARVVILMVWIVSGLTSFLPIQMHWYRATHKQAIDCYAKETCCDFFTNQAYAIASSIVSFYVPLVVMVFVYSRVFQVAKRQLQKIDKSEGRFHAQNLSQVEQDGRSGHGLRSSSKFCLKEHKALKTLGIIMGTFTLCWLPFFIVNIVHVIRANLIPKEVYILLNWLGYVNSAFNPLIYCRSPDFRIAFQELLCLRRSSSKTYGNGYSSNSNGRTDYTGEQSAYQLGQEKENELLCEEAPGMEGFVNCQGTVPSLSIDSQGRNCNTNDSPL
The target in test [4] is Beta-1 adrenergic receptor (Rattus norvegicus) (UniProt P18090). Nature of the test: Compound was tested for beta-1 adrenergic receptor blocking activity as the dose required to inhibit 50% of tachycardia in anesthetized rats. Type of test: functional. In outline: as §1
Sequence of Beta-1 adrenergic receptor (Rattus norvegicus) (P18090 whole entry, looked up): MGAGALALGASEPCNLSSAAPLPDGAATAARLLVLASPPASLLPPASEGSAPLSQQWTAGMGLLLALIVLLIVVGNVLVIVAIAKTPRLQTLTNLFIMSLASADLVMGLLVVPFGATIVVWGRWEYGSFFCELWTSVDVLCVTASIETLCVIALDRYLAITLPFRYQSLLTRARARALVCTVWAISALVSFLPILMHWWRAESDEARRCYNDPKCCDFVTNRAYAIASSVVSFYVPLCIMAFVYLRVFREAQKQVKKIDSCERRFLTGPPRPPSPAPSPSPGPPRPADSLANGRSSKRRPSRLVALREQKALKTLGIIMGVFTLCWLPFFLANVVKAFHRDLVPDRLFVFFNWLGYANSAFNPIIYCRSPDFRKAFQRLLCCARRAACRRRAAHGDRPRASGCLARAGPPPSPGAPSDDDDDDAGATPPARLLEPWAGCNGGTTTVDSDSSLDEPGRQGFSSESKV

Each structure is given as a SMILES string.

A word on the ED50: it is the dose that gives a 50% effect, or the effect in half of the subjects. Regarding `COc1ccc(CCOCCOc2ccc(OCC(O)CNC(C)C)cc2)cc1` (centres undefined), the ED30 in test [1] turned out to be 0.009 mg/kg. Further, the figures for the median effective dose (ED50) in test [2] and in test [3] were 0.344 mg/kg and over 2 mg/kg, respectively.
The compound `CC(C)NCC(O)COc1ccc(CCOCCc2ccccc2)cc1` (centres undefined) returned an ED30 in test [1] of over 1 mg/kg. Besides, the results for the ED50 in test [4] and in test [3] were 0.163 mg/kg and over 2 mg/kg, respectively.
In test [1], `CC(C)NCC(O)COc1ccc(OCCOCCc2ccccc2)cc1` (centres undefined) had an ED30 of 0.02 mg/kg. Also, the median effective dose (ED50) in test [2] was 0.015 mg/kg; in test [3] it was over 50 mg/kg.
`COCCc1ccc(OCC(O)CNC(C)C)cc1` (centres undefined) registered an ED30 in test [1] of over 1 mg/kg. This compound also gave a 50% effective dose (ED50) in test [2] of 0.25 mg/kg.
`CSc1ccc(CCOCCOc2ccc(OCC(O)CNC(C)C)cc2)cc1` (centres undefined) returned an ED30 in test [1] of 0.042 mg/kg. For the same compound, the median effective dose (ED50) in test [2] was 0.174 mg/kg; in test [3], over 2 mg/kg.
In turn, `CC(C)NCC(O)COc1ccc(OCCOCCc2ccc(F)cc2)c(F)c1` (centres undefined) displayed an ED30 in test [1] of over 1 mg/kg. Also, the figures for the ED50 in test [2] and in test [3] were 0.001 mg/kg and over 2 mg/kg, respectively.
In the same order, the values of `CC(C)NCC(O)COc1ccc(OCCOCCOc2ccc(OCC(O)CNC(C)C)cc2)cc1` (centres undefined) are 0.005 mg/kg, 0.052 mg/kg and over 10 mg/kg.
`CC(C)(C)NCC(O)COc1ccc(OCCOCCc2ccc(F)cc2)cc1` (centres undefined) gave an ED30 in test [1] of 0.024 mg/kg. Further, the ED50 is 0.002 mg/kg in test [2] and over 2 mg/kg in test [3].
Take `CC(C)NCC(O)COc1ccc(CC(N)=O)cc1` (centres undefined): the ED30 in test [1] is over 1 mg/kg. The compound further returned a median effective dose (ED50) in test [2] of 0.091 mg/kg.
On to `CC(C)NCC(O)COc1ccc(OCCOCCc2ccc(F)cc2)cc1F` (centres undefined), for which, in test [1], the ED30 is 0.045 mg/kg. The ED50 in test [2] was 0.001 mg/kg; in test [3], over 2 mg/kg.
With `CC(=O)Nc1ccc(CCOCCOc2ccc(OCC(O)CNC(C)C)cc2)cc1` (centres undefined), the ED30 in test [1] came out at 0.029 mg/kg. In addition, the 50% effective dose (ED50) in test [2] and in test [3] was over 2 mg/kg in each case.
In test [1], `CC(C)(C)NCC(O)COc1ccc(OCCOCCc2ccccc2)cc1` (centres undefined) returned an ED30 of 0.022 mg/kg. Moreover, the ED50 was found to be 0.018 mg/kg in test [2] and 0.979 mg/kg in test [3].
Compound `CC(C)NC[C@H](O)COc1ccc(OCCOCCc2ccc(F)cc2)cc1` (stereo in doubt; 14a) had an ED30 in test [1] of 0.019 mg/kg. For the same compound, the ED50 in test [2] is 0.004 mg/kg; in test [3], over 2 mg/kg.
Regarding `CC(C)NCC(O)COc1ccc(CCOCCOc2ccccc2)cc1` (centres undefined), in test [1], the ED30 is over 1 mg/kg. Besides, the 50% effective dose (ED50) in test [4] is 0.068 mg/kg; in test [3], 0.924 mg/kg.
In test [1], `CC(C)NCC(O)COc1ccc(OCCOCCc2ccc(C#N)cc2)cc1` (centres undefined) came in with an ED30 of 0.032 mg/kg. In addition, the ED50 in test [2] is 0.654 mg/kg; in test [3], over 2 mg/kg.
Take `CC(C)NCC(O)COc1ccc(OCCOCCc2ccccc2)cc1Cl` (centres undefined): the ED30 in test [1] is 0.016 mg/kg. Also, the ED50 in test [2] turned out to be 0.025 mg/kg; in test [3], 0.834 mg/kg.
On to `Cc1cc(OCCOCCc2ccccc2)ccc1OCC(O)CNC(C)C` (centres undefined), for which the ED30 in test [1] stood at 0.057 mg/kg. Moreover, the median effective dose (ED50) in test [2] is 0.572 mg/kg; in test [3], over 2 mg/kg.
In the same order, the values of `CC(C)NCC(O)COc1ccc(OCCOCCOc2ccccc2)cc1` (centres undefined) are 0.017 mg/kg, 0.041 mg/kg and over 5 mg/kg.
As to `CC(C)NCC(O)COc1ccc(OCCOCCc2ccc(F)cc2)cc1` (centres undefined), the ED30 in test [1] came out at 0.037 mg/kg. Further, the ED50 in test [2] is 0.003 mg/kg; in test [3], over 2 mg/kg.
Turning to `CC(C)NC[C@H](O)COc1ccc(OCCOCCc2ccc(F)cc2)cc1` (stereo in doubt; 14b), the ED30 in test [1] is over 1 mg/kg. For the same compound, the ED50 in test [2] and in test [3] was over 2 mg/kg throughout.
`Cc1ccc(CCOCCOc2ccc(OCC(O)CNC(C)C)cc2)cc1` (centres undefined): in test [1], the ED30 came to 0.022 mg/kg. The ED50 in test [2] was 0.066 mg/kg; in test [3], over 2 mg/kg.
In turn, `CC(C)NCC(O)COc1ccc(OCCOCCc2ccc(Cl)cc2)cc1` (centres undefined) showed an ED30 in test [1] of 0.032 mg/kg. Moreover, the values for the median effective dose (ED50) in test [2] and in test [3] were 0.627 mg/kg and over 2 mg/kg, respectively.
